# How the values were obtained:
# Assay type in all cases: cell-based
# Set-up in all cases: scale not given: the % may be the effect or the level left
# [1] = target: Presenilin-1 (Homo sapiens) (UniProt P49768); assay: Reduction of human wild type PS1-induced amyloid beta-40 level in CHO cells overexpressing human APP751 at 100 nM after 24 hrs by liquid phase electrochemiluminescence assay relative to control
# [2] = tested on: CHO; assay: Reduction of human PS1 delta exon9 mutant-induced amyloid beta-40 level in CHO cells overexpressing human APP751 at 100 nM after 24 hrs by liquid phase electrochemiluminescence assay relative to control
# Summary of the method: (§1)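 APP751 CHO cells stably expressing PS1-ΔExon9, PS1-L166P or PS1-WT, cultured in parallel in serum-containing medium. Treated 24 h with increasing γ-secretase inhibitor concentrations or DMSO. Conditioned-media Abeta40/Abeta42 quantified by LPECL against synthetic peptide standards (16–2000 pg/ml). Duplicates normalized to DMSO. n = 3, one-way ANOVA with Dunnett's test versus PS1-WT.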
# [3] = tested on: Presenilin-1 (Homo sapiens), P49768 [L166P]; assay: Reduction of human PS1 L166P mutant-induced amyloid beta-40 level in CHO cells overexpressing human APP751 at 100 nM after 24 hrs by liquid phase electrochemiluminescence assay relative to control; summary of the method: as §1
# [4] = target: Presenilin-1 (Homo sapiens) (UniProt P49768); assay: Reduction of human wild type PS1-induced amyloid beta-40 level in CHO cells overexpressing human APP751 at 250 nM after 24 hrs by liquid phase electrochemiluminescence assay relative to control
# [5] = tested on: CHO; assay: Reduction of human PS1 delta exon9 mutant-induced amyloid beta-40 level in CHO cells overexpressing human APP751 at 250 nM after 24 hrs by liquid phase electrochemiluminescence assay relative to control; summary of the method: as §1
# [6] = tested on: Presenilin-1 (Homo sapiens), P49768 [L166P]; assay: Reduction of human PS1 L166P mutant-induced amyloid beta-40 level in CHO cells overexpressing human APP751 at 250 nM after 24 hrs by liquid phase electrochemiluminescence assay relative to control; summary of the method: as §1
# [7] = target: Presenilin-1 (Homo sapiens) (UniProt P49768); assay: Reduction of human wild type PS1-induced amyloid beta-40 level in CHO cells overexpressing human APP751 at 500 nM after 24 hrs by liquid phase electrochemiluminescence assay relative to control
# [8] = tested on: CHO; assay: Reduction of human PS1 delta exon9 mutant-induced amyloid beta-40 level in CHO cells overexpressing human APP751 at 500 nM after 24 hrs by liquid phase electrochemiluminescence assay relative to control; summary of the method: as §1
# [9] = tested on: Presenilin-1 (Homo sapiens), P49768 [L166P]; assay: Reduction of human PS1 L166P mutant-induced amyloid beta40 level in CHO cells overexpressing human APP751 at 500 nM after 24 hrs by liquid phase electrochemiluminescence assay relative to control; summary of the method: as §1
# [10] = target: Presenilin-1 (Homo sapiens) (UniProt P49768); assay: Reduction of human wild type PS1-induced amyloid beta-42 level in CHO cells overexpressing human APP751 at 100 nM after 24 hrs by liquid phase electrochemiluminescence assay relative to control
# [11] = tested on: CHO; assay: Reduction of human PS1 delta exon9 mutant-induced amyloid beta-42 level in CHO cells overexpressing human APP751 at 100 nM after 24 hrs by liquid phase electrochemiluminescence assay relative to control; summary of the method: as §1
# [12] = tested on: Presenilin-1 (Homo sapiens), P49768 [L166P]; assay: Reduction of human PS1 L166P mutant-induced amyloid beta-42 level in CHO cells overexpressing human APP751 at 100 nM after 24 hrs by liquid phase electrochemiluminescence assay relative to control; summary of the method: as §1
# [13] = target: Presenilin-1 (Homo sapiens) (UniProt P49768); assay: Reduction of human wild type PS1-induced amyloid beta-42 level in CHO cells overexpressing human APP751 at 250 nM after 24 hrs by liquid phase electrochemiluminescence assay relative to control
# [14] = tested on: CHO; assay: Reduction of human PS1 delta exon9 mutant-induced amyloid beta-42 level in CHO cells overexpressing human APP751 at 250 nM after 24 hrs by liquid phase electrochemiluminescence assay relative to control; summary of the method: as §1
# [15] = tested on: Presenilin-1 (Homo sapiens), P49768 [L166P]; assay: Reduction of human PS1 L166P mutant-induced amyloid beta-42 level in CHO cells overexpressing human APP751 at 250 nM after 24 hrs by liquid phase electrochemiluminescence assay relative to control; summary of the method: as §1
# [16] = target: Presenilin-1 (Homo sapiens) (UniProt P49768); assay: Reduction of human wild type PS1-induced amyloid beta-42 level in CHO cells overexpressing human APP751 at 500 nM after 24 hrs by liquid phase electrochemiluminescence assay relative to control
# [17] = tested on: CHO; assay: Reduction of human PS1 delta exon9 mutant-induced amyloid beta-42 level in CHO cells overexpressing human APP751 at 500 nM after 24 hrs by liquid phase electrochemiluminescence assay relative to control
# [18] = tested on: Presenilin-1 (Homo sapiens), P49768 [L166P]; assay: Reduction of human PS1 L166P mutant-induced amyloid beta-42 level in CHO cells overexpressing human APP751 at 500 nM after 24 hrs by liquid phase electrochemiluminescence assay relative to control; summary of the method: as §1
structure (smiles),measurement,setting,value
"CC(C)C[C@H](NC(=O)C(Cc1ccccc1)C[C@@H](O)[C@H](Cc1ccccc1)NC(=O)OC(C)(C)C)C(=O)N[C@@H](Cc1ccccc1)C(N)=O (single isomer, unassigned)",Activity,[1],8.1%
same,Activity,[2],86.3%
same,Activity,[3],41.5%
same,Activity,[4],2.95%
same,Activity,[5],54%
same,Activity,[6],20.6%
same,Activity,[7],1.92%
same,Activity,[8],33.4%
same,Activity,[9],13.1%
same,Activity,[10],11.3%
same,Activity,[11],98.3%
same,Activity,[12],62.3%
same,Activity,[13],3.28%
same,Activity,[14],54.5%
same,Activity,[15],44.1%
same,Activity,[16],2.59%
same,Activity,[17],34.1%
same,Activity,[18],34.2%

# Reference: ChEMBL document CHEMBL1156480, “Insensitivity to Abeta42-lowering nonsteroidal anti-inflammatory drugs and gamma-secretase inhibitors is common among aggressive presenilin-1 mutations” (J Biol Chem, 2007)
